Test results as given in ChEMBL document CHEMBL3085696, “Aurora isoform selectivity: design and synthesis of imidazo[4,5-b]pyridine derivatives as highly selective inhibitors of Aurora-A kinase in cells” (J Med Chem, 2013).

Key:
Aurora kinase A [1] = biological target: Aurora kinase A (Homo sapiens, UniProt O14965, R220K); assay: Inhibition of autophosphorylation of aurora-A R220K mutant at T288 in human HCT116 cells after 2 hrs; type: cell-based, HCT-116
Procedure, shortened: (§1)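 Cells transfected with N-terminal Myc-tagged Aurora-A (wild type or T217E, L215R or R220K mutant, made by Quikchange mutagenesis), then exposed to a range of inhibitor concentrations for 2 h. Lysed in LDS sample buffer, sonicated, boiled, run on LDS-PAGE and blotted to nitrocellulose. Probed with anti-P-T288 (Aurora-A autophosphorylation) and anti-P-histone H3 S10 (Aurora-B substrate) antibodies. Blots quantified and IC50 fitted.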

Aurora kinase A [2] = biological target: Aurora kinase A (Homo sapiens, UniProt O14965, L215R); assay: Inhibition of autophosphorylation of aurora-A L215R mutant at T288 in human HCT116 cells after 2 hrs; type: cell-based, HCT-116; procedure, shortened: as §1
Chain of Aurora kinase A (Homo sapiens, UniProt O14965, L215R) (O14965 whole entry I57V/L215R): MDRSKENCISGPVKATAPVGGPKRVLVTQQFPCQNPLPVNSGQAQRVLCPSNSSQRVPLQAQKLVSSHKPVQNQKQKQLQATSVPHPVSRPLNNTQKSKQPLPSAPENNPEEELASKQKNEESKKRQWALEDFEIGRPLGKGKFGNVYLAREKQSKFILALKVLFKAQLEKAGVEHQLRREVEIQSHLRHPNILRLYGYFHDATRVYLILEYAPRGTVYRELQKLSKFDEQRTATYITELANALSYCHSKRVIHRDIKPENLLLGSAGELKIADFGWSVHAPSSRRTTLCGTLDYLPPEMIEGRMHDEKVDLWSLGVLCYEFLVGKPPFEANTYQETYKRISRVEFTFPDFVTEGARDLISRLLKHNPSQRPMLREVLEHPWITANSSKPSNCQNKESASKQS

Aurora kinase A [3] = biological target: T1, Aurora kinase A (Homo sapiens, UniProt O14965, T217E); assay: Inhibition of autophosphorylation of aurora-A T217E mutant at T288 in human HCT116 cells after 2 hrs; type: cell-based, HCT-116; procedure, shortened: as §1
T1 sequence (O14965 whole entry I57V/T217E): as the sequence (O14965 whole entry I57V/L215R) above, with R215L, T217E counted along it

Aurora kinase A [4] = biological target: T2, Aurora kinase A (Homo sapiens, UniProt O14965); assay: Inhibition of autophosphorylation of N-terminal Myc tagged wild type aurora-A at T288 in human HCT116 cells after 2 hrs; type: cell-based, HCT-116; procedure, shortened: as §1
T2 sequence (O14965 whole entry): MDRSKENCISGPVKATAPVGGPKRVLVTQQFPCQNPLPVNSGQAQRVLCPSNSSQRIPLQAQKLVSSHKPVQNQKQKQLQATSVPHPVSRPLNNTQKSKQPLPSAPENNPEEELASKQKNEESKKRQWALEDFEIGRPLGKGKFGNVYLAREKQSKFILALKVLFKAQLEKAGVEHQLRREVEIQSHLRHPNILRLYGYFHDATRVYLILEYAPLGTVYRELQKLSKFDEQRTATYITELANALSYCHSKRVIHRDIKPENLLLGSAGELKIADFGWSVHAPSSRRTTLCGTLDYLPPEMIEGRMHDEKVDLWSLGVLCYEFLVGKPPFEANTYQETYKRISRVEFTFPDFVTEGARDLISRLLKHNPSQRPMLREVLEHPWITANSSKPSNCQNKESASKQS

Aurora kinase A [5] = biological target: T1, Aurora kinase A; assay: Inhibition of autophosphorylation of aurora-A T217E mutant at T288 in human HeLa cells after 2 hrs; type: cell-based; procedure, shortened: as §1
Mus musculus [6] = assay: Volume of distribution in Balb/C mouse at 5 mg/kg, iv and po; type: ADME, organism-based; design: dose 5 mg/kg, route oral; details: in vivo
Procedure, shortened: (§2)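 Female Balb/C mice given 5 mg/kg po or iv in 10% DMSO/5% Tween 20 in saline. Terminal cardiac-puncture plasma taken at 5, 15, 30 min and 1, 2, 4, 6, 24 h. Methanol precipitation with olomoucine internal standard. Analysis by LC/MS (ESI+ MRM).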

[7] = Metabolic stability in CD1 mouse liver microsomes at 10 uM after 30 mins; type: ADME, Microsome
Procedure, shortened: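 Compound at 10 μM incubated with male CD1 mouse liver microsomes (1 mg/mL protein) plus NADPH 1 mM, UDPGA 2.5 mM and MgCl2 3 mM in 10 mM PBS at 37 °C, for 0 and 30 min. Controls omit cofactors. Percent remaining measured by LC/MS.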

[8] = Antiproliferative activity against human MV411 cells; type: functional; details: MV4-11
HCT-116 = assay: Antiproliferative activity against human HCT116 cells; type: functional
[9] = biological target: Vascular endothelial growth factor receptor 1 (Homo sapiens) (UniProt P17948); assay: Inhibition of VEGFR1 (unknown origin) at 1 uM
Chain of Vascular endothelial growth factor receptor 1 (Homo sapiens) (P17948 whole entry): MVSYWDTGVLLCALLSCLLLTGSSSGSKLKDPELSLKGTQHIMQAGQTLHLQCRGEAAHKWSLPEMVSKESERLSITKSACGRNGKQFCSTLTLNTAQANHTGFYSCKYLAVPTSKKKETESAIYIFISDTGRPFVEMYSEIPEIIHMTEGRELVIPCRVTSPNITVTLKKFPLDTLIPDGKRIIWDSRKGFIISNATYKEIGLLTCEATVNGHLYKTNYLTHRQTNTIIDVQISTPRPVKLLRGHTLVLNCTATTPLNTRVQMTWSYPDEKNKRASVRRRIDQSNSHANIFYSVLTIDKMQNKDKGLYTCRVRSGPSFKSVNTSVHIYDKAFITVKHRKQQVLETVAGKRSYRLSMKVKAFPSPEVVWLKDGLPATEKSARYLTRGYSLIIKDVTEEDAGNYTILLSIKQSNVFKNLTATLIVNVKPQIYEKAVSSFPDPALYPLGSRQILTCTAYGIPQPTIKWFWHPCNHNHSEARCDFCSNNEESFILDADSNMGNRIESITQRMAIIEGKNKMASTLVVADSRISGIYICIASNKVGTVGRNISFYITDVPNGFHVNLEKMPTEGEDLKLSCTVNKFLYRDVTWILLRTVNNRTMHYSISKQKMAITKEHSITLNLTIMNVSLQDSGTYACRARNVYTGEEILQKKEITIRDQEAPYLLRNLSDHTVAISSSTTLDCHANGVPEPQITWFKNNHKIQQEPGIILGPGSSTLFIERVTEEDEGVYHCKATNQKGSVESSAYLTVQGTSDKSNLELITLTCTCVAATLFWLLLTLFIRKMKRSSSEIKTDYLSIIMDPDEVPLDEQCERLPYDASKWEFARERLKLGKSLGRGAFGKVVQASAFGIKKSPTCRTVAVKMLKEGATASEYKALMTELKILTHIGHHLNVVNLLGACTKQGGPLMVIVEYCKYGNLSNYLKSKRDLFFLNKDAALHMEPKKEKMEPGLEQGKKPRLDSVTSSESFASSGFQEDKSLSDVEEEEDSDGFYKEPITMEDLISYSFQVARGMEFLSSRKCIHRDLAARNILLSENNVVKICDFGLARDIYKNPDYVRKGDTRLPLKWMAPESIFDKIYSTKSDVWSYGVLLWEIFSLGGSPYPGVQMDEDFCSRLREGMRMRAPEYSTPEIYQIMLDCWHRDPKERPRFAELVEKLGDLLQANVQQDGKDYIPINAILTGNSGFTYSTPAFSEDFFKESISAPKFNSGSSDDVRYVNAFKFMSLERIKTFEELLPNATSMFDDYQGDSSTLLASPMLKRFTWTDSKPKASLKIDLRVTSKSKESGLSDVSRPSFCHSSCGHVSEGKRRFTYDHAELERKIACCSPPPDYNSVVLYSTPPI
Procedure, shortened: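 110-kinase panel profiling, compounds tested at 1 μM, read as percent inhibition.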

Aurora kinase B [10] = biological target: T3, Aurora kinase B (Homo sapiens, UniProt Q96GD4); assay: Inhibition of N-terminal Myc tagged aurora-B-mediated histone H3 phosphorylation at S10 in human HCT116 cells after 2 hrs; type: cell-based, HCT-116; procedure, shortened: as §1
T3 sequence (Q96GD4 whole entry): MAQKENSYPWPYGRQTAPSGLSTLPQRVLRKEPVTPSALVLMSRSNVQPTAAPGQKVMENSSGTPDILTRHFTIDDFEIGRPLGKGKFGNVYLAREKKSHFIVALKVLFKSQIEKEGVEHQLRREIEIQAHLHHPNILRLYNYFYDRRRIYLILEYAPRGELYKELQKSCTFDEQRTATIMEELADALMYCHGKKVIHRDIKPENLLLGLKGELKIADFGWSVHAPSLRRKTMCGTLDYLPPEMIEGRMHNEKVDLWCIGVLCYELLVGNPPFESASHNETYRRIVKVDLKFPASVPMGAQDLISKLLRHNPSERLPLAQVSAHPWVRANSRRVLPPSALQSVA

Aurora kinase A [11] = biological target: T2, Aurora kinase A; assay: Inhibition of autophosphorylation of N-terminal Myc tagged aurora-A at T288 in human HCT116 cells after 2 hrs; type: cell-based, HCT-116
Procedure, shortened: (§3)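 Cells transfected with Myc-tagged Aurora-A (wild type or T217E, L215R, R220K mutants) and treated with inhibitor concentrations for 2 h. Lysed in LDS buffer; SDS-type PAGE and western blot. Blots probed for P-T288 (Aurora-A autophosphorylation) and phospho-histone H3 S10 (Aurora-B substrate). Blots quantified; IC50 derived; ratio taken as H3 IC50 over T288 IC50.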

HeLa = assay: Selectivity ratio of IC50 for aurora-B-mediated histone H3 phosphorylation at S10 in human HeLa cells to IC50 for autophosphorylation of N-terminal Myc tagged aurora-A at T288 in human HeLa cells; type: cell-based; procedure, shortened: as §3
Aurora kinase B [12] = biological target: T3, Aurora kinase B; assay: Inhibition of N-terminal Myc tagged aurora-B-mediated histone H3 phosphorylation at S10 in human HeLa cells after 2 hrs; type: cell-based; procedure, shortened: as §3
Aurora kinase A [13] = biological target: T2, Aurora kinase A; assay: Inhibition of autophosphorylation of N-terminal Myc tagged aurora-A at T288 in human HeLa cells after 2 hrs; type: cell-based; procedure, shortened: as §3
Aurora kinase B [14] = biological target: T3, Aurora kinase B; assay: Inhibition of full-length aurora-B (unknown origin) using 5FAMLRRASLG-CONH2 as substrate after 60 mins
Procedure, shortened: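 Full-length Aurora-B/INCENP complex (1 nM) incubated with 1.5 μM 5FAM-LRRASLG-CONH2 peptide and 15 μM ATP in Tris pH 7.4 buffer with NaCl, MgCl2, DTT, Tween 20. Runs 60 min at room temperature, then EDTA stop. Microfluidic mobility-shift readout of percent conversion. Duplicate 8-point curves, 0.25 pM–200 μM final. IC50 by four-parameter logistic fit.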

Aurora kinase A [15] = biological target: T2, Aurora kinase A; assay: Inhibition of N-terminal HIS-tagged aurora-A (unknown origin) using 5FAM-LRRASLG-CONH2 as substrate after 60 mins
Procedure, shortened: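 Aurora-A (5 nM N-terminal His-tagged) incubated with 1.5 μM 5FAM-LRRASLG-CONH2 peptide and 20 μM ATP in 50 mM Tris pH 7.4, 200 mM NaCl, 5 mM MgCl2, 2 mM DTT, 0.1% Tween 20. Runs 60 min at room temperature; EDTA stop. Microfluidic separation of product from substrate. Duplicate 8-point curves, 0.25 pM–200 μM final, 1–2% DMSO. IC50 from four-parameter logistic fit.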

Mus musculus [16] = assay: Oral bioavailability in Balb/C mouse at 5 mg/kg; type: ADME, organism-based; details: in vivo; procedure, shortened: as §2
[17] = Metabolic stability in human liver microsomes at 10 uM after 30 mins; type: ADME
Procedure, shortened: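 Mixed-gender pooled human liver microsomes (1 mg/mL) incubated with compound at 10 μM plus NADPH 1 mM, UDPGA 2.5 mM and MgCl2 3 mM in 10 mM PBS at 37 °C, for 0 and 30 min. Cofactor-free controls included. Percent remaining measured by LC/MS.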

[18] = biological target: Glycogen synthase kinase-3 beta (Homo sapiens) (UniProt P49841); details: 1 uM
Chain of Glycogen synthase kinase-3 beta (Homo sapiens) (P49841 whole entry, looked up): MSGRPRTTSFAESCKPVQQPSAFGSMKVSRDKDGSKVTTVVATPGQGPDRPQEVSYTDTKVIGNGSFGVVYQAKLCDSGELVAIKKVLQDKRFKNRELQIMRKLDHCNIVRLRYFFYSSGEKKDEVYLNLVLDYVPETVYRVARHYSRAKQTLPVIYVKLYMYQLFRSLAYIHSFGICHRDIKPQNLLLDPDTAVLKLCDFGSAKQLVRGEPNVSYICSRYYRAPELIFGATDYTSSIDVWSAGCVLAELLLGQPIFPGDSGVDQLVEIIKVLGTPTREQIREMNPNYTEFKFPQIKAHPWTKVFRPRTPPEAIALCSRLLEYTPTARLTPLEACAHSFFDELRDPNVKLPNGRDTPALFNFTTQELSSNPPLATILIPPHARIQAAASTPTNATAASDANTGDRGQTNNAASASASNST

[19] = biological target: T4, Aurora kinase A (Homo sapiens) (UniProt O14965); details: 1 uM
T4 sequence (whole entry): T2 sequence (O14965 whole entry)

Chain of Aurora kinase A (Homo sapiens, UniProt O14965, R220K) (O14965 whole entry I57V/R220K): as the sequence (O14965 whole entry I57V/L215R) above, with R215L, R220K counted along it

Q: What does the source list for `Cc1nn(C)cc1-c1nc2c(Oc3ccc(C(=O)Nc4ccccc4)cc3)c(Cl)cnc2[nH]1`?
A: IC50 (Aurora kinase A [1]): 27 nM; IC50 (Aurora kinase A [2]): 27 nM; IC50 (Aurora kinase A [3]): 960 nM; IC50 (Aurora kinase A [4]): 29 nM; IC50 (Aurora kinase A [5]): 4110 nM; Vd (Mus musculus [6]): 1.8 L/kg; metabolized at 0.5 h, 10 µM [7]: 22%; GI50 [8]: 299 nM; GI50 (HCT-116): 2300 nM; inhibition [9]: > 80%; IC50 (Aurora kinase B [10]): 24600 nM; IC50 (Aurora kinase A [11]): 65 nM; Ratio IC50 (HeLa): 480; IC50 (Aurora kinase B [12]): 76800 nM; IC50 (Aurora kinase A [13]): 160 nM; IC50 (Aurora kinase B [14]): 12700 nM; IC50 (Aurora kinase A [15]): 67 nM; F (Mus musculus [16]): 100%; metabolized at 0.5 h, 10 µM [17]: 9%; inhibition [18]: > 80%; inhibition [19]: > 80%
